Data taken from ChEMBL document CHEMBL4049389, “Design, synthesis and biological evaluation of aminobenzyloxyarylamide derivatives as selective κ opioid receptor antagonists” (Eur J Med Chem, 2017).
Activity calls are given as the source filed them. The calls are words filed in the database; no cut-off is given here.

What was measured:
Mu-type opioid receptor [1] = target: T1, Mu-type opioid receptor (Homo sapiens, UniProt P35372); assay: Displacement of [3H]DAMGO from recombinant human mu-opioid receptor expressed in CHO cell membranes at 1 X 10^-6 M after 60 mins by liquid scintillation counting method relative to control
Summary of the method: (§1)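 Single-concentration radioligand displacement in membranes from CHO (κ, μ) or HEK293 (δ) cells expressing human receptors. Radioligands were [3H]-U69,593, [3H]-DAMGO and [3H]-DPDPE, incubated in Tris-HCl at 25 °C for 60 min, filtered and counted by scintillation. Read-out was percent inhibition of specific binding; assays were done in duplicate.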

[2] = target: T2, Delta-type opioid receptor (Homo sapiens, UniProt P41143); assay: Displacement of [3H]DPDPE from recombinant human delta-opioid receptor expressed in HEK293 cell membranes at 1 X 10^-6 M after 60 mins by liquid scintillation counting method relative to control; summary of the method: as §1
[3] = target: T3, Kappa-type opioid receptor (Homo sapiens, UniProt P41145); assay: Displacement of [3H]U69593 from recombinant human kappa-opioid receptor expressed in CHO cell membranes at 1 X 10^-5 M after 60 mins by liquid scintillation counting method relative to control; summary of the method: as §1
Mu-type opioid receptor [4] = target: T1, Mu-type opioid receptor; assay: Displacement of [3H]DAMGO from recombinant human mu-opioid receptor expressed in CHO cell membranes at 1 X 10^-5 M after 60 mins by liquid scintillation counting method relative to control; summary of the method: as §1
[5] = target: T3, Kappa-type opioid receptor; assay: Displacement of [3H]U69593 from recombinant human kappa-opioid receptor expressed in CHO cell membranes at 1 X 10^-6 M after 60 mins by liquid scintillation counting method relative to control; summary of the method: as §1
[6] = target: T2, Delta-type opioid receptor; assay: Displacement of [3H]DPDPE from recombinant human delta-opioid receptor expressed in HEK293 cell membranes at 1 X 10^-5 M after 60 mins by liquid scintillation counting method relative to control; summary of the method: as §1
Mus musculus [7] = assay: Anxiolytic activity in ICR mouse assessed as increase in number of open arm entries at 30 mg/kg, ip administered 30 mins prior to test measured for 5 mins by elevated plus maze test; type: functional, organism-based
Summary of the method: (§2)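 Male ICR mice (18–22 g), 10 per group, adapted ≥1 h. Dosed i.p. with saline vehicle 30 min pretest. Maze elevated 50 cm; each mouse started on the central platform facing an open arm. Entries and time in open and closed arms were video-tracked over 5 min, expressed as OE/(CE+OE) and OT/(OT+CT); mean ± SEM.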

Homo sapiens [8] = organism: Homo sapiens; assay: Selectivity ratio of Ki for displacement of [3H]DPDPE from recombinant human delta-opioid receptor expressed in HEK293 cell membranes to Ki for displacement of [3H]U69593 from recombinant human kappa-opioid receptor expressed in CHO cell membranes
Mus musculus [9] = assay: Antidepressant-like activity in ICR mouse assessed as decrease in immobility time at 30 mg/kg, ip administered 30 mins prior to test measured for last 4 mins of 6 mins observation by forced swim test; type: functional, organism-based
Summary of the method: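 Male ICR mice (20–25 g), 10 per group, adapted ≥15 min before testing. Dosed i.p. with saline vehicle 30 min pretest. Each mouse was placed in a cylinder 10 cm wide with water 6 cm deep at 25 °C for 6 min. Immobility was scored over the last 4 min; mean ± SEM.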

Homo sapiens [10] = organism: Homo sapiens; assay: Selectivity ratio of Ki for displacement of [3H]DAMGO from recombinant human mu-opioid receptor expressed in CHO cell membranes to Ki for displacement of [3H]U69593 from recombinant human kappa-opioid receptor expressed in CHO cell membranes
[11] = target: T3, Kappa-type opioid receptor; assay: Displacement of [3H]U69593 from recombinant human kappa-opioid receptor expressed in CHO cell membranes after 60 mins by liquid scintillation counting method
Mus musculus [12] = assay: Anxiolytic activity in ICR mouse assessed as increase in time spent on open arms at 30 mg/kg, ip administered 30 mins prior to test measured for 5 mins by elevated plus maze test; type: functional, organism-based; summary of the method: as §2
[13] = target: T2, Delta-type opioid receptor; assay: Displacement of [3H]DPDPE from recombinant human delta-opioid receptor expressed in HEK293 cell membranes after 60 mins by liquid scintillation counting method
Mu-type opioid receptor [14] = target: T1, Mu-type opioid receptor; assay: Displacement of [3H]DAMGO from recombinant human mu-opioid receptor expressed in CHO cell membranes after 60 mins by liquid scintillation counting method
Homo sapiens [15] = organism: Homo sapiens; assay: (§3) Selectivity ratio of IC50 for antagonist activity at recombinant human delta-opioid receptor expressed in HEK293 cell membranes assessed as inhibition of DPDPE-induced [35S]GTPgammaS binding to IC50 for antagonist activity at recombinant human kappa-opioid receptor expressed in CHO cell membranes assessed as inhibition of U69593-induced [35S]GTPgammaS binding
Summary of the method: (§4)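 Membranes from CHO cells (κ, μ) or HEK293 cells (δ) expressing human opioid receptors. Assay buffer was 20 mM HEPES pH 7.4, 5 mM MgCl2, 100 mM NaCl, 1 mM EDTA, 1 mM DTT with GDP. GTP-γ-35S was 0.5 nM final. Agonist at ~80% max stimulation: U69,593 300 nM (κ), DAMGO (μ), DPDPE 30 nM (δ). Read by WGA SPA, 11-point curves, four-parameter fit; mean ± SEM of ≥3 experiments.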

[16] = target: T3, Kappa-type opioid receptor; assay: Antagonist activity at recombinant human kappa-opioid receptor expressed in CHO cell membranes assessed as inhibition of U69593-induced [35S]GTPgammaS binding after 4 hrs by microbeta scintillation counting method; type: functional; summary of the method: as §4
Homo sapiens [17] = organism: Homo sapiens; assay: as §3, with “mu-opioid” for “delta-opioid”, “CHO” for “HEK293”, “DAMGO-induced” for “DPDPE-induced”; summary of the method: as §4
[18] = target: T2, Delta-type opioid receptor; assay: Antagonist activity at recombinant human delta-opioid receptor expressed in HEK293 cell membranes assessed as inhibition of DPDPE-induced [35S]GTPgammaS binding after 2 hrs by microbeta scintillation counting method; type: functional; summary of the method: as §4
Mu-type opioid receptor [19] = target: T1, Mu-type opioid receptor; assay: Antagonist activity at recombinant human mu-opioid receptor expressed in CHO cell membranes assessed as inhibition of DAMGO-induced [35S]GTPgammaS binding after 4 hrs by microbeta scintillation counting method; type: functional; summary of the method: as §4
[20] = Half life in rat at 1 or 10 mg/kg, iv or po by LC-MS/MS analysis; type: ADME, organism-based; settings: in vivo
[21] = Tmax in rat at 1 or 10 mg/kg, iv or po by LC-MS/MS analysis; type: ADME, organism-based; settings: in vivo
[22] = Oral bioavailability in rat at 10 mg/kg by LC-MS/MS analysis; type: ADME, organism-based; settings: in vivo

T2 sequence (P41143 whole entry): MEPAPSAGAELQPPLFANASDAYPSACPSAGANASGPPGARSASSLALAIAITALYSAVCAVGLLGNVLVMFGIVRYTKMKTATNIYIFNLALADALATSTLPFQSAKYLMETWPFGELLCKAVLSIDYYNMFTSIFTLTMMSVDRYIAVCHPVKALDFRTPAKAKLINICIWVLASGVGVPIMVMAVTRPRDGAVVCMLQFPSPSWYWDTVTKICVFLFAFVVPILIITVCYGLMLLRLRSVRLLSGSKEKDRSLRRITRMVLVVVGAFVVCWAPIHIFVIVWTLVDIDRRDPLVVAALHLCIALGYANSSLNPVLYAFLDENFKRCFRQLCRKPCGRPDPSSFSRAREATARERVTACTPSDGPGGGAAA
T3 sequence (P41145 whole entry): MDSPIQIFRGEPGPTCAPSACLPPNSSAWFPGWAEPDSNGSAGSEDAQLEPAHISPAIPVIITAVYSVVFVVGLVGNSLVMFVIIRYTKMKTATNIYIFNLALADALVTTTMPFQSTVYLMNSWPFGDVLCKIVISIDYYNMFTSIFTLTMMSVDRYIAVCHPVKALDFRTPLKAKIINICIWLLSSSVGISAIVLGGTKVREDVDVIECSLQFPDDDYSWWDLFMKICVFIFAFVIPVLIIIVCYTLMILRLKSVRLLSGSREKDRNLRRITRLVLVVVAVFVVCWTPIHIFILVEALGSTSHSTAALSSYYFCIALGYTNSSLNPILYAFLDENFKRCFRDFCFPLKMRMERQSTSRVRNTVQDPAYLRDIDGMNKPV
T1 sequence (P35372 whole entry): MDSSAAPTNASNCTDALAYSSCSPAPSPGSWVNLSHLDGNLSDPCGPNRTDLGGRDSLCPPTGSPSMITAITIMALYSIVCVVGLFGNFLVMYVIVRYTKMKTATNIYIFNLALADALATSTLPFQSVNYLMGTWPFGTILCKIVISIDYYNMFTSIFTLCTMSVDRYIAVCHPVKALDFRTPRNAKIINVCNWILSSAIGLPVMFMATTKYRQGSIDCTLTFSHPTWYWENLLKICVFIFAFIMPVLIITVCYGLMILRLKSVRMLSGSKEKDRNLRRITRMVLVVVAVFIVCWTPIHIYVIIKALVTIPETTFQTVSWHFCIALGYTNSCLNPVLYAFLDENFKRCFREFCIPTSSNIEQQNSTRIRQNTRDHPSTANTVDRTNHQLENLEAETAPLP

Row | inhibition (Mu-type opioid receptor [1]) | inhibition [2] | inhibition [3] | inhibition (Mu-type opioid receptor [4]) | inhibition [5] | inhibition [6] | Ki [11] | Ki [13] | Ki (Mu-type opioid receptor [14]) | SMILES | Ratio Ki (Homo sapiens [8]) | Ratio Ki (Homo sapiens [10]) | further results
1 | 56.1% | 45.5% | 100% | 93.6% | 97% | 87.2% | 11.9 nM | 91.5 nM | 90.9 nM | Cc1cc(C)cc(C2CCCN2Cc2ccc(Oc3ccc(C(N)=O)cc3F)cc2)c1 (racemic) | 7.6 | 7.6 | Activity (Mus musculus [7]): Active; Activity (Mus musculus [9]): Active; Ratio IC50 (Homo sapiens [15]): 14.3; Activity (Mus musculus [12]): Active; IC50 [16]: 6.68 nM; Ratio IC50 (Homo sapiens [17]): 3.4; IC50 [18]: 95.5 nM; IC50 (Mu-type opioid receptor [19]): 22.6 nM
2 | 51.4% | 54.1% | 100% | 94.2% | 98.5% | 92.4% | 15.7 nM | 191 nM | 220 nM | Cc1cc(C)cc(C2CCCN2Cc2ccc(Oc3ccc(C(N)=O)cc3F)c(Cl)c2)c1 (stereo unspecified) | 12.2 | 14 | Activity (Mus musculus [7]): Active; Activity (Mus musculus [9]): Active; Ratio IC50 (Homo sapiens [15]): 1.7; Activity (Mus musculus [12]): Active; IC50 [16]: 9.32 nM; Ratio IC50 (Homo sapiens [17]): 15.5; IC50 [18]: 15.8 nM; IC50 (Mu-type opioid receptor [19]): 144 nM
3 | 71% | 45.5% | 100% | 95.3% | 98.8% | 97.1% | 29.4 nM | 267 nM | 62.8 nM | Cc1cc(C)cc(C2CCCN2Cc2ccc(Oc3ccc(C(N)=O)cc3)c(F)c2)c1 (stereo unspecified) | 9 | 2.13 | Activity (Mus musculus [9]): Active
4 | 78.8% | 36.5% | 100% | 99.1% | 99.3% | 87.5% | 37.6 nM | 489 nM | 32.3 nM | Cc1cc(C)cc(C2CCCN2Cc2ccc(Oc3ccc(C(N)=O)cc3)c(Cl)c2)c1 (stereo unspecified) | 13 | 0.85 | 
5 | 73.4% | 37.4% | 98.7% | 96.8% | 95.8% | 89.2% | 42.7 nM | 429 nM | 27.9 nM | Cc1cc(C)cc(C2CCCN2Cc2ccc(Oc3ccc(C(N)=O)cc3F)c(F)c2)c1 (stereo unspecified) | 10.1 | 0.65 | 

Second part, the molecule before the results:

Row | SMILES | inhibition (Mu-type opioid receptor [1]) | inhibition [2] | inhibition [3] | inhibition (Mu-type opioid receptor [4]) | inhibition [5] | inhibition [6] | Ki [11] | Ki [13] | Ki (Mu-type opioid receptor [14]) | Ratio Ki (Homo sapiens [8]) | Ratio Ki (Homo sapiens [10]) | further results
6 | NC(=O)c1ccc(Oc2ccc(CN3CCCC3c3ccc(F)cc3)cc2)c2ccccc12 (stereo unspecified) | 0% | 0% | 39% | 0% | 13.8% | 0% |  |  |  |  |  | 
7 | Cc1cccc(C2CCCN2Cc2ccc(Oc3ccc(C(N)=O)c4ccccc34)cc2)c1 (stereo unspecified) | 0% | 0% | 86.9% | 16.3% | 39.9% | 0% | 1740 nM | > 10000 nM | > 10000 nM | > 5.8 | > 5.8 | Activity (Mus musculus [7]): Active; Activity (Mus musculus [9]): Active; Activity (Mus musculus [12]): Active
8 | NC(=O)c1ccc(Oc2ccc(CN3CCCC3c3cccnc3)cc2)c2ccccc12 (stereo unspecified) | 11.3% | 0% | 12% | 52.2% | 5.1% | 0% |  |  |  |  |  | 
9 | NC(=O)c1ccc(Oc2ccc(CN3CCCC3c3cccc(F)c3)cc2)c2ccccc12 (stereo unspecified) | 0% | 2.3% | 57.9% | 0% | 27.7% | 4% |  |  |  |  |  | 
10 | Cc1cc(C)cc(C2CCCN2Cc2ccc(Oc3ccc(C(N)=O)c4ccccc34)cc2)c1 (stereo unspecified) | 0% | 0% | 23.7% | 0% | 12.2% | 0% |  |  |  |  |  | 
11 | COc1ccc(C2CCCN2Cc2ccc(Oc3ccc(C(N)=O)c4ccccc34)cc2)cc1 (stereo unspecified) | 0% | 0% | 80.5% | 15% | 46.5% | 9% | 4600 nM | > 10000 nM | > 10000 nM | > 2.2 | > 2.2 | 
12 | Cc1ccccc1C1CCCN1Cc1ccc(Oc2ccc(C(N)=O)c3ccccc23)cc1 (stereo unspecified) | 0% | 0% | 34% | 0% | 13.9% | 2.9% |  |  |  |  |  | 
13 | Cc1cc(C)cc([C@@H]2CCCN2Cc2ccc(Oc3ccc(C(N)=O)cc3F)cc2)c1 [ATICAPRANT] |  |  |  |  |  |  |  |  |  |  |  | half-life [20]: 2 to 4 h; Tmax [21]: 1 to 2 h; bioavailability [22]: 25%
14 | NC(=O)c1ccc(Oc2ccc(CN3CCCC3c3cccc(Cl)c3)cc2)c2ccccc12 (stereo unspecified) | 0% | 0% | 64.1% | 0% | 31.4% | 0% |  |  |  |  |  | 
